Measured values taken from ChEMBL document CHEMBL1137704, “Photodynamic inactivation of Candida albicans sensitized by tri- and tetra-cationic porphyrin derivatives” (Eur J Med Chem, 2009).
Active and inactive are the calls of the source. No cut-off for these calls is given here.

Assays:
Candida albicans [1] = experiment: Phototoxicity against Candida albicans PC31 in PBS at 10^7 CFU/ml cellular density assessed as cellular inactivation at 5 uM after 30 mins irradiated with visible light for 30 mins; type: functional
Method in brief: (§1)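 Overnight stationary-phase cells in 10 mM PBS pH 7.0 (2 mL) were dark-incubated with porphyrin for 30 min at 37 °C, then exposed to a 150 W slide-projector lamp filtered through 2.5 cm of water. Dark and light-only controls were included. Survivors were counted as CFU after serial dilution, plating in triplicate on Sabouraud agar and ~48 h at 37 °C. Three separate experiments.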

Candida albicans [2] = experiment: Phototoxicity against Candida albicans PC31 in PBS at 10^6 CFU/ml cellular density assessed as cellular inactivation at 5 uM after 30 mins irradiated with visible light for 5 mins; type: functional; method in brief: as §1
Candida albicans [3] = experiment: Drug uptake in Candida albicans PC31 at 10^6 CFU/ml cellular density assessed per 10^6 cells at 1 uM after 30 mins by fluorescence emission analysis; type: ADME, organism-based; details: in vivo, 0.5 h
Method in brief: (§2)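 Stationary-phase yeast (overnight Sabouraud broth, 37 °C) washed into 10 mM PBS pH 7.0, 2 mL suspensions incubated with sensitizer in the dark at 37 °C. Cells pelleted, resuspended in 2% aqueous SDS, kept overnight at 4 °C, sonicated 30 min. Porphyrin quantified by fluorescence (exc 418, em 650 nm) against SDS calibration standards, normalized to total cell number. Three separate experiments.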

Candida albicans [4] = experiment: Drug uptake in Candida albicans PC31 at 10^7 CFU/ml cellular density assessed per 10^6 cells at 5 uM after 30 mins by fluorescence emission analysis; type: ADME, organism-based; details: in vivo, 0.5 h; method in brief: as §2
Candida albicans [5] = experiment: Drug uptake in Candida albicans PC31 at 10^8 CFU/ml cellular density assessed per 10^6 cells at 5 uM after 30 mins by fluorescence emission analysis; type: ADME, organism-based; details: in vivo, 0.5 h; method in brief: as §2
Candida albicans [6] = experiment: Drug uptake in Candida albicans PC31 at 10^6 CFU/ml cellular density assessed per 10^6 cells at 5 uM after 30 mins by fluorescence emission analysis; type: ADME, organism-based; details: in vivo, 0.5 h; method in brief: as §2
Candida albicans [7] = experiment: Phototoxicity against Candida albicans PC31 in PBS at 10^6 CFU/ml cellular density assessed as cellular inactivation at 5 uM after 30 mins irradiated with visible light for 30 mins; type: functional; method in brief: as §1
Candida albicans [8] = experiment: Phototoxicity against Candida albicans PC31 in PBS at 10^6 CFU/ml cellular density pretreated for 30 mins irradiated with visible light for 15 mins; type: functional, organism-based; method in brief: as §1
Candida albicans [9] = experiment: Phototoxicity against Candida albicans PC31 in PBS at 10^6 CFU/ml cellular density at 5 uM after 30 mins in dark at 37 deg C; type: functional, organism-based; method in brief: as §1

Drug uptake (Candida albicans [3]) | Drug uptake (Candida albicans [4]) | Drug uptake (Candida albicans [5]) | Drug uptake (Candida albicans [6]) | SMILES | Activity (Candida albicans [1]) | Activity (Candida albicans [2]) | Activity (Candida albicans [7]) | Activity (Candida albicans [8]) | Activity (Candida albicans [9])
0.32 nmol | 0.12 nmol | 0.01 nmol | 1.48 nmol | C[N+](C)(C)c1ccc(-c2c3nc(c(-c4ccc([N+](C)(C)C)cc4)c4ccc([nH]4)c(-c4ccc([N+](C)(C)C)cc4)c4nc(c(-c5ccc(C(F)(F)F)cc5)c5ccc2[nH]5)C=C4)C=C3)cc1.[I-].[I-].[I-] | 99.9% | 99.99% | >99.9994% |  | 
0.03 nmol |  |  |  | O=S(=O)([O-])c1ccc(-c2c3nc(c(-c4ccc(S(=O)(=O)[O-])cc4)c4ccc([nH]4)c(-c4ccc(S(=O)(=O)[O-])cc4)c4ccc([nH]4)c(-c4ccc(S(=O)(=O)[O-])cc4)c4nc2C=C4)C=C3)cc1.[Na+].[Na+].[Na+].[Na+] |  |  | inactive | Dose-dependent effect | inactive
